# Laboratory results reported in ChEMBL document CHEMBL3259701, “Siderophore receptor-mediated uptake of lactivicin analogues in gram-negative bacteria” (J Med Chem, 2014).
# pIC50: −log10 of the molar value.
# Key:
# Pseudomonas aeruginosa [1] = assay: Ratio of MIC for Pseudomonas aeruginosa PAO1 harboring siderophore receptor fptA mutant to MIC for wild type Pseudomonas aeruginosa PAO1 in medium containing aztreonam and low-Fe by CLSI broth microdilution method; assay type: functional
# Pseudomonas aeruginosa [2] = assay: Ratio of MIC for Pseudomonas aeruginosa PAO1 harboring siderophore receptor piuA and pfeA double mutant to MIC for wild type Pseudomonas aeruginosa PAO1 in medium containing low-Fe by CLSI broth microdilution method; assay type: functional
# In short: (§1)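 CLSI broth microdilution MICs in a modified Mueller-Hinton broth depleted of iron to mimic low in vivo iron. Tested against wild-type PAO1 and isogenic siderophore receptor knockout strains. Reported as the knockout-strain MIC divided by the PAO1 MIC in the same iron-depleted medium.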
# Pseudomonas aeruginosa [3] = assay: Antibacterial activity against Pseudomonas aeruginosa PAO1 harboring siderophore receptor piuA, pfeA and pirA mutant in medium containing aztreonam and low-Fe by CLSI broth microdilution method; assay type: functional
# Escherichia coli [4] = assay: Antibacterial activity against Escherichia coli DH5alpha harboring pUCP26 empty vector by CLSI broth microdilution method; assay type: functional; details: DH5[alpha]
# Pseudomonas aeruginosa [5] = assay: Antibacterial activity against Pseudomonas aeruginosa PAO1 harboring siderophore receptor fptA mutant in medium containing low-Fe by CLSI broth microdilution method; assay type: functional
# In short: (§2)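 MIC by CLSI broth microdilution in a modified Mueller Hinton broth depleted of iron to mimic the low-iron in vivo environment. Tested against PAO1 and isogenic strains lacking one or more siderophore receptors.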
# Pseudomonas aeruginosa [6] = assay: Antibacterial activity against Pseudomonas aeruginosa PAO1 harboring siderophore receptor pirA and pfeA double mutant in Mueller-Hinton broth medium by CLSI broth microdilution method; assay type: functional
# In short: (§3)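 MIC by CLSI broth microdilution in standard Mueller Hinton broth. Tested against wild-type P. aeruginosa PAO1 and an isogenic panel lacking one or more siderophore receptors.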
# [7] = Displacement of fluorescent Bocillin FL from Pseudomonas aeruginosa PBP1b
# Pseudomonas aeruginosa [8] = assay: Antibacterial activity against Pseudomonas aeruginosa PAO1 in medium containing low-Fe by CLSI broth microdilution method; assay type: functional; in short: as §2
# Pseudomonas aeruginosa [9] = assay: Ratio of MIC for Pseudomonas aeruginosa PAO1 harboring siderophore receptor fptA mutant to MIC for wild type Pseudomonas aeruginosa PAO1 in medium containing low-Fe by CLSI broth microdilution method; assay type: functional
# In short: (§4)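 Ratio of strain MIC to PAO1 MIC. Both MICs were obtained by CLSI broth microdilution in iron-depleted modified Mueller Hinton broth. A shift greater than 4× versus the parent was read as the deleted receptor(s) taking part in uptake.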
# Pseudomonas aeruginosa [10] = assay: Ratio of MIC for Pseudomonas aeruginosa PAO1 harboring siderophore receptor piuA and fpvA double mutant to MIC for wild type Pseudomonas aeruginosa PAO1 in medium containing aztreonam and low-Fe by CLSI broth microdilution method; assay type: functional
# Pseudomonas aeruginosa [11] = assay: Ratio of MIC for Pseudomonas aeruginosa PAO1 harboring siderophore receptor fptA mutant in MHB medium to MIC for Pseudomonas aeruginosa PAO1 harboring siderophore receptor fptA mutant in medium containing low-Fe by CLSI broth microdilution method; assay type: functional
# Pseudomonas aeruginosa [12] = assay: Ratio of MIC for Pseudomonas aeruginosa PAO1 harboring siderophore receptor pirA and pfeA double mutant to MIC for wild type Pseudomonas aeruginosa PAO1 in medium containing low-Fe by CLSI broth microdilution method; assay type: functional; in short: as §4
# Pseudomonas aeruginosa [13] = assay: Ratio of MIC for Pseudomonas aeruginosa PAO1 harboring siderophore receptor pirA mutant to MIC for wild type Pseudomonas aeruginosa PAO1 in medium containing aztreonam and low-Fe by CLSI broth microdilution method; assay type: functional
# Pseudomonas aeruginosa [14] = assay: Antibacterial activity against Pseudomonas aeruginosa PAO1 harboring siderophore receptor piuA and fptA double mutant in Mueller-Hinton broth medium by CLSI broth microdilution method; assay type: functional; in short: as §3
# Pseudomonas aeruginosa [15] = assay: Antibacterial activity against Pseudomonas aeruginosa PAO1 harboring siderophore receptor piuA and pfeA double mutant in Mueller-Hinton broth medium by CLSI broth microdilution method; assay type: functional; in short: as §3
# Pseudomonas aeruginosa [16] = assay: Ratio of MIC for Pseudomonas aeruginosa PAO1 harboring siderophore receptor piuA and pirA double mutant to MIC for wild type Pseudomonas aeruginosa PAO1 in Mueller-Hinton broth medium by CLSI broth microdilution method; assay type: functional
# In short: (§5)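 Broth microdilution MIC per CLSI in standard Mueller-Hinton broth, run against wild-type P. aeruginosa PAO1 and isogenic PAO1 strains lacking one or more siderophore receptors. Value is the mutant-strain MIC divided by the PAO1 MIC.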
# Pseudomonas aeruginosa [17] = assay: Antibacterial activity against Pseudomonas aeruginosa PAO1 harboring siderophore receptor pfeA mutant in Mueller-Hinton broth medium by CLSI broth microdilution method; assay type: functional; in short: as §3
# Pseudomonas aeruginosa [18] = assay: Antibacterial activity against Pseudomonas aeruginosa PAO1 harboring siderophore receptor fptA mutant in Mueller-Hinton broth medium by CLSI broth microdilution method; assay type: functional; in short: as §3
# Pseudomonas aeruginosa [19] = assay: Ratio of MIC for Pseudomonas aeruginosa PAO1 harboring siderophore receptor piuA and fptA double mutant to MIC for wild type Pseudomonas aeruginosa PAO1 in medium containing low-Fe by CLSI broth microdilution method; assay type: functional; in short: as §1
# Escherichia coli [20] = assay: Antibacterial activity against Escherichia coli DH5alpha expressing beta-lactamase NDM-1 by CLSI broth microdilution method; assay type: functional; details: DH5[alpha]
# Pseudomonas aeruginosa [21] = assay: Ratio of MIC for Pseudomonas aeruginosa PAO1 harboring siderophore receptor piuA and fptA double mutant to MIC for wild type Pseudomonas aeruginosa PAO1 in medium containing aztreonam and low-Fe by CLSI broth microdilution method; assay type: functional
# Pseudomonas aeruginosa [22] = assay: Antibacterial activity against Pseudomonas aeruginosa PAO1 harboring siderophore receptor fptA mutant in medium containing aztreonam and low-Fe by CLSI broth microdilution method; assay type: functional
# Acinetobacter baumannii = assay: Antibacterial activity against Acinetobacter baumannii AB-3167 by CLSI broth microdilution method; assay type: functional
# Klebsiella pneumoniae = assay: Antibacterial activity against Klebsiella pneumoniae KP-3700 by CLSI broth microdilution method; assay type: functional
# Pseudomonas aeruginosa [23] = assay: Ratio of MIC for Pseudomonas aeruginosa PAO1 harboring siderophore receptor piuA and fpvA double mutant to MIC for wild type Pseudomonas aeruginosa PAO1 in Mueller-Hinton broth medium by CLSI broth microdilution method; assay type: functional; in short: as §5
# Pseudomonas aeruginosa [24] = assay: Antibacterial activity against Pseudomonas aeruginosa PAO1 harboring siderophore receptor piuA mutant in medium containing aztreonam and low-Fe by CLSI broth microdilution method; assay type: functional
# Pseudomonas aeruginosa [25] = assay: Antibacterial activity against Pseudomonas aeruginosa PAO1 harboring siderophore receptor piuA and pfeA double mutant in medium containing low-Fe by CLSI broth microdilution method; assay type: functional; in short: as §2
# Escherichia coli [26] = assay: Antibacterial activity against Escherichia coli DH5alpha expressing beta-lactamase OXA-24/40 by CLSI broth microdilution method; assay type: functional; details: DH5[alpha]
# Pseudomonas aeruginosa [27] = assay: Ratio of MIC for Pseudomonas aeruginosa PAO1 harboring siderophore receptor pfeA mutant to MIC for wild type Pseudomonas aeruginosa PAO1 in medium containing aztreonam and low-Fe by CLSI broth microdilution method; assay type: functional
# Escherichia coli [28] = assay: Antibacterial activity against Escherichia coli DH5alpha expressing beta-lactamase SHV-5 by CLSI broth microdilution method; assay type: functional; details: DH5[alpha]
# Pseudomonas aeruginosa [29] = assay: Ratio of MIC for Pseudomonas aeruginosa PAO1 harboring siderophore receptor piuA and pirA double mutant in MHB medium to MIC for Pseudomonas aeruginosa PAO1 harboring siderophore receptor piuA and pirA double mutant in medium containing low-Fe by CLSI broth microdilution method; assay type: functional
# Pseudomonas aeruginosa [30] = assay: Antibacterial activity against Pseudomonas aeruginosa PAO1 harboring siderophore receptor piuA and pfeA double mutant in medium containing aztreonam and low-Fe by CLSI broth microdilution method; assay type: functional
# Pseudomonas aeruginosa [31] = assay: Ratio of MIC for Pseudomonas aeruginosa PAO1 harboring siderophore receptor piuA and pirA double mutant to MIC for wild type Pseudomonas aeruginosa PAO1 in medium containing low-Fe by CLSI broth microdilution method; assay type: functional; in short: as §1
compound,measurement,setting,value
CC(C)(O/N=C(\C(=O)N[C@H]1CON(C2(C(=O)O)C[C@H](N3C(=O)c4cc(O)c(O)cc4C3=O)C(=O)O2)C1=O)c1csc(N)n1)C(=O)O (stereo partly drawn),Ratio,Pseudomonas aeruginosa [1],1
same,Ratio,Pseudomonas aeruginosa [2],>=4
same,MIC,Pseudomonas aeruginosa [3],4 µg/mL
same,MIC,Escherichia coli [4],0.03 µg/mL
same,MIC,Pseudomonas aeruginosa [5],0.06 µg/mL
same,MIC,Pseudomonas aeruginosa [6],0.5 µg/mL
same,pIC50,[7],6.57
same,MIC,Pseudomonas aeruginosa [8],≤ 0.03 µg/mL
same,Ratio,Pseudomonas aeruginosa [9],>=2
same,Ratio,Pseudomonas aeruginosa [10],1
same,Ratio,Pseudomonas aeruginosa [11],64
same,Ratio,Pseudomonas aeruginosa [12],1
same,Ratio,Pseudomonas aeruginosa [13],1
same,MIC,Pseudomonas aeruginosa [14],8 µg/mL
same,MIC,Pseudomonas aeruginosa [15],8 µg/mL
same,Ratio,Pseudomonas aeruginosa [16],32
same,MIC,Pseudomonas aeruginosa [17],0.5 µg/mL
same,MIC,Pseudomonas aeruginosa [18],4 µg/mL
same,Ratio,Pseudomonas aeruginosa [19],>=16
same,MIC,Escherichia coli [20],0.03 µg/mL
same,Ratio,Pseudomonas aeruginosa [21],1
same,MIC,Pseudomonas aeruginosa [22],4 µg/mL
same,MIC,Acinetobacter baumannii,0.06 µg/mL
same,MIC,Klebsiella pneumoniae,0.5 µg/mL
same,Ratio,Pseudomonas aeruginosa [23],32
same,MIC,Pseudomonas aeruginosa [24],4 µg/mL
same,MIC,Pseudomonas aeruginosa [25],0.125 µg/mL
same,MIC,Escherichia coli [26],0.03 µg/mL
same,Ratio,Pseudomonas aeruginosa [27],1
same,MIC,Escherichia coli [28],0.03 µg/mL
same,Ratio,Pseudomonas aeruginosa [29],64
same,MIC,Pseudomonas aeruginosa [30],4 µg/mL
same,Ratio,Pseudomonas aeruginosa [31],>=8
